Measurements of several laboratories.
Protocols differ between the studies behind these lines.
Organism: Severe acute respiratory syndrome coronavirus 2

Compound | assay | system | setting | measurement | value
Cc1ccc(NC(=O)c2cc3c(=O)n4cccc(C)c4nc3n2C)cc1Cl | viral replication | Vero | 1 nM | inhibition | 8.11%
N#C[C@@]1(c2ccc3c(N)ncnn23)O[C@H](CO)[C@@H](O)[C@H]1O | viral replication, inhibitor, qPCR | Vero C1008 | – | EC50 | 0.38 µM
CCc1ccc(NC(=O)c2cc3c(=O)n4ccccc4nc3n2C)cc1 | viral replication | Vero | 10 nM | inhibition | 6.1%
[2H]C([2H])([2H])n1cc2cc(/N=c3\[nH]c(=O)n(Cc4ncn(C)n4)c(=O)n3Cc3cc(F)c(F)cc3F)c(Cl)cc2n1 | viral replication, inhibitor, qPCR | – | 48 h | EC50 | 0.018 µM
COC(=O)Nc1nc2cc(C3(O)c4ccccc4C(=O)N3c3cc(Cl)ccc3C)ccc2[nH]1 (centres unmarked) | viral replication, inhibitor | Vero C1008 | 1 µM | inhibition | 40.3%
CCC(C)(C)C(=O)O[C@H]1C[C@@H](C)C=C2C=C[C@H](C)[C@H](CC[C@@H]3C[C@@H](O)CC(=O)O3)[C@H]21 | viral replication, inhibitor | Huh-7 | – | IC50 | > 2 µM
Cc1cccc(C)c1OCC(=O)N[C@@H](Cc1ccccc1)[C@@H](O)C[C@H](Cc1ccccc1)NC(=O)[C@H](C(C)C)N1CCCNC1=O | viral replication, inhibitor | Vero C1008 | – | EC50 | < 100 µM
Cc1cccn2c(=O)c3cc(C(=O)Nc4ccc(N(C)C)cc4)n(C)c3nc12 | viral replication | Vero | 10 nM | inhibition | 7.3%
CC(C)=CCc1c(O)ccc(C(=O)/C=C/c2ccc(O)cc2)c1O | cytopathic effect | Vero C1008 | 100 µM | inhibition | 90%
CCCN(CCC)c1cc(C)nc2c(-c3cnc(N(C)C)cc3C)c(C)nn12 | viral replication, inhibitor | Vero C1008 | 1 µM | inhibition | 60%
CN(C)CCCN1c2ccccc2Sc2ccc(Cl)cc21 | viral replication | Vero C1008 | – | IC50 | 0.282 µM
Cn1c(C(=O)Nc2ccc(Cl)cc2)cc2c(=O)n3ccccc3nc21 | viral replication | Vero | 10 µM | inhibition | 91.8%
COc1ccc(C[C@@H]2c3cc(Oc4cc(C[C@@H]5c6cc(O)c(OC)cc6CCN5C)ccc4O)c(OC)cc3CCN2C)cc1 | cytopathic effect | Vero C1008 | 12.5 µM | inhibition | 0%
CN[C@@H](C)C(=O)N[C@H]1CN(C(=O)CC(C)C)CC[C@H]2CC[C@@H](C(=O)NC(c3ccccc3)c3ccccc3)N2C1=O | viral replication, inhibitor | Vero C1008 | 1 µM | inhibition | 54%
CCC(CC)COC(=O)[C@H](C)N[P@](=O)(OC[C@H]1O[C@@](C#N)(c2ccc3c(N)ncnn23)[C@H](O)[C@@H]1O)Oc1ccccc1 | viral replication | Vero | 1 µM | inhibition | 95.2%
O=C(NC1CCN(CCCCC2(C(=O)NCC(F)(F)F)c3ccccc3-c3ccccc32)CC1)c1ccccc1-c1ccc(C(F)(F)F)cc1 | viral replication, inhibitor | Huh-7 | – | IC50 | 0.765 µM
CCN(C(C)=O)c1cccc(-c2ccnc3c(C#N)cnn23)c1 | viral replication, inhibitor | Vero C1008 | 1 µM | inhibition | 42.1%
Cc1cc(NC(=O)c2cc3c(=O)n4cccc(C)c4nc3n2C)ccc1Br | viral replication | Vero | 0.1 µM | inhibition | 37.8%

Compound | assay | system | setting | measurement | value
CN(CCCN1c2ccccc2CCc2ccccc21)CC(=O)c1ccc(Cl)cc1 | viral replication, inhibitor | A549-ACE2 | – | IC50 | 7.76 µM
O=C(Nc1ccccc1F)c1cc2c(=O)n3ccccc3nc2n1Cc1ccccc1 | viral replication | Vero | 10 nM | inhibition | 50.8%
CN1CCN(C2=Nc3ccccc3Oc3ccc(Cl)cc32)CC1 | viral replication, inhibitor | A549-ACE2 | – | IC50 | 5.75 µM
O=C(O[C@@H]1Cc2c(O)cc(O)cc2O[C@@H]1c1cc(O)c(O)c(O)c1)c1cc(O)c(O)c(O)c1 | cytopathic effect | Vero C1008 | 1.562 µM | inhibition | 0%
COc1ccc(CCN(C)CCCC(C#N)(c2ccc(OC)c(OC)c2)C(C)C)cc1OC (centres unmarked) | viral replication, inhibitor | Huh-7 | – | IC50 | 0.534 µM
Fc1ccc([C@@H]2CCNC[C@H]2COc2ccc3c(c2)OCO3)cc1 | viral replication, inhibitor | A549-ACE2 | – | IC50 | 2.51 µM
Cn1c(C(=O)Nc2ccc3c(c2)OCCO3)cc2c(=O)n3ccccc3nc21 | viral replication | Vero | 10 µM | inhibition | 91.8%
CC(C)[C@H]1CC[C@H](C(=O)N[C@H](Cc2ccccc2)C(=O)O)CC1 | viral replication, inhibitor | Huh-7 | – | IC50 | > 2 µM
OCCN1CCN(CCCN2c3ccccc3C=Cc3ccccc32)CC1 | viral replication, inhibitor | A549-ACE2 | – | IC50 | 2.51 µM
C=C[C@@](C)(/C=C/c1ccc(O)cc1)CCC=C(C)C | cytopathic effect | Vero C1008 | 3.125 µM | inhibition | 0%
CCN(CC)CCCC(C)Nc1ccnc2cc(Cl)ccc12 (centres unmarked) | viral replication, inhibitor | Vero C1008 | – | IC50 | 42 µM
CN(Cc1cc(Br)cc(Br)c1N)C1CCCCC1 | viral replication | Vero C1008 | – | IC50 | 2.82 µM
O=C(/C=C/c1ccc(O)c(O)c1/C=C/c1ccc(O)c(O)c1)O[C@H](Cc1ccc(O)c(O)c1)C(=O)O | cytopathic effect, inhibitor | Vero C1008 | 1.562 µM | inhibition | 0%
CCCCCCCCCCCCCCCCCCOCCOP(=O)(O)OC[C@H]1O[C@@](C#N)(c2ccc3c(N)ncnn23)[C@H](O)[C@@H]1O | viral replication, inhibitor, qPCR | Vero C1008 | 48 h | EC90 | 0.33 µM
CCN(CC)CCCC(C)Nc1ccnc2cc(Cl)ccc12 (centres unmarked) | viral replication, inhibitor | A549-ACE2 | – | IC50 | 0.912 µM
CCCCCCCCCCCCCCCCOCCCOP(=O)(O)OC[C@H]1O[C@@](C#N)(c2ccc3c(N)ncnn23)[C@H](O)[C@@H]1O | viral replication, inhibitor, qPCR | Vero C1008 | 48 h | EC90 | 0.73 µM
CC(CN1c2ccccc2Sc2ccccc21)N(C)C (centres unmarked) | viral replication | Vero C1008 | – | IC50 | 3.16 µM
